Laboratory results from ChEMBL document CHEMBL5338721, “Alkyl-substituted N-methylaryl-N'-aryl-4-aminobenzamides: A new series of small molecule inhibitors for Wip1 phosphatase” (Eur J Med Chem, 2022).
The source made the active and inactive calls. The calls are words filed in the database; no cut-off is given here.

target: T1, Protein phosphatase 1D (Homo sapiens, UniProt O15297); assay: Inhibition of recombinant human Wip1 (1 to 420 residues) using human ATM phosphopeptide (AFEEG-pS-QSTTIGY) as substrate incubated for 7 mins by Bio-mol green assay
T1 sequence (O15297 whole entry): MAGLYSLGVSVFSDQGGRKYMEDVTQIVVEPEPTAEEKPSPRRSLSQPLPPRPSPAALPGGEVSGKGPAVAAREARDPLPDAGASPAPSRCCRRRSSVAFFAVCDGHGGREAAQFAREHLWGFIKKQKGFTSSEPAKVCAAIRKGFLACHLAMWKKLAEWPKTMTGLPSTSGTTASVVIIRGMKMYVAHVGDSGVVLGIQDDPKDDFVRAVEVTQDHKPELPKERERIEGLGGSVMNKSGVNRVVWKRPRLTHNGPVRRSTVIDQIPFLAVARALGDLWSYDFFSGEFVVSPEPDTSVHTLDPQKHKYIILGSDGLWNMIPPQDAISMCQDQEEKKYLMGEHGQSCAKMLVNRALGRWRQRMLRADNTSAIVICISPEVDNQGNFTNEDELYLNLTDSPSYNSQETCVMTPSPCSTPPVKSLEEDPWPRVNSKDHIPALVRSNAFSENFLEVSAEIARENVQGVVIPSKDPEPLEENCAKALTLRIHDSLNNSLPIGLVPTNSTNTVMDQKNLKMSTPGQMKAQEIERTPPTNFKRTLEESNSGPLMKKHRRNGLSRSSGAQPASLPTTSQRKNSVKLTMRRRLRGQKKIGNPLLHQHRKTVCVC
Outline: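 Released phosphate read by Biomol Green against phosphate standard curve; normalized to no-inhibitor (100%) and no-enzyme (0%). Screen at 100 μM; 9–10-point dose-response in triplicate, logistic fit for IC50 and Hill coefficient.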

SMILES | IC50 [µM]
O=C(Nc1cccc(Cl)c1)c1cccc(CNc2ccc(C(=O)Nc3cccc(OP(=O)(O)O)c3)cc2CC2CCCCC2)c1 | 3.8
O=C(Nc1cccc(OP(=O)(O)O)c1)c1ccc(NC(=O)c2cccc(CNc3cccc(Cl)c3)c2)c(CC2CCCCC2)c1 | 7.2
O=C(Nc1cccc(OP(=O)(O)O)c1)c1ccc(NCc2ccc(-c3ccc(Cl)cc3)cc2)c(CC2CCCCC2)c1 | 332
O=C(Nc1cccc(OP(=O)(O)O)c1)c1ccc(NCc2ccc(-c3cccc(Cl)c3)cc2)c(CC2CCCCC2)c1 | 48
COC(=O)c1ccc(NCc2cccc(C(=O)O)c2)c(CC2CCCCC2)c1 | 54.1
O=C(Nc1cccc(OP(=O)(O)O)c1)c1ccc(NCc2ccc(F)cc2)c(CC2CCCCC2)c1 | 28.1
O=C(Nc1cccc(OP(=O)(O)O)c1)c1ccc(NCc2cc3ccccc3o2)c(CC2CCCCC2)c1 | 21.4
O=C(Nc1cccc(Cl)c1)c1cccc(CNc2ccc(C(=O)Nc3cccc(OP(=O)(O)O)c3)cc2C2CC3CCC2C3)c1 (stereo not given) | 24.7
COC(=O)c1ccc(NCc2cccc(C(=O)O)c2)c(CCC2CCCCC2)c1 | 48.4
O=C(Nc1cccc(Cl)c1)c1ccc(CNc2ccc(C(=O)Nc3cccc(OP(=O)(O)O)c3)cc2CC2CCCCC2)cc1 | 11.1
O=C(Nc1cccc(Cl)c1)c1cccc(CNc2ccc(C(=O)Nc3cccc(O)c3)cc2CCC2CCCCC2)c1 | 1600
O=C(Nc1cccc(OP(=O)(O)O)c1)c1ccc(NCc2ccc(F)cc2)c(Cc2ccccc2)c1 | 63
COc1cc(OC)cc(-c2ccc(CNc3ccc(C(=O)Nc4cccc(OP(=O)(O)O)c4)cc3CC3CCCCC3)cc2)c1 | 18
COc1cccc(CNc2ccc(C(=O)Nc3cccc(OP(=O)(O)O)c3)cc2CC2CCCCC2)c1 | 139
O=C(Nc1cccc(OP(=O)(O)O)c1)c1ccc(NCc2ccc3ccccc3c2)c(CC2CCCCC2)c1 | 274
CCCCC(CCCC)CNc1ccc(C(=O)Nc2cccc(OP(=O)(O)O)c2)cc1CC1CCCCC1 | 512
O=C(Nc1cccc(Cl)c1)c1cccc(C(=O)Nc2ccc(C(=O)Nc3cccc(OP(=O)(O)O)c3)cc2CC2CCCCC2)c1 | 7.3
O=C(Nc1cccc(OP(=O)(O)O)c1)c1ccc(NCCCc2ccccc2)c(CC2CCCCC2)c1 | 105
COc1ccc(CNc2ccc(C(=O)Nc3cccc(OP(=O)(O)O)c3)cc2CC2CCCCC2)cc1 | 37
O=C(Nc1cccc(F)c1)c1cccc(CNc2ccc(C(=O)Nc3cccc(OP(=O)(O)O)c3)cc2CC2CCCCC2)c1 | 20.8
O=C(Nc1ccc(OP(=O)(O)O)cc1)c1ccc(NCc2ccc(F)cc2)c(CC2CCCCC2)c1 | 29
O=C(Nc1ccc2c(c1)OCO2)c1cccc(CNc2ccc(C(=O)Nc3cccc(OP(=O)(O)O)c3)cc2CC2CCCCC2)c1 | 35.2
Nc1ccc(C(=O)Nc2cccc(OP(=O)(O)O)c2)cc1CC1CCCCC1 | 330
O=C(O)c1cccc(CNc2ccccc2CC2CCCCC2)c1 | 74.8
O=C(Nc1cccc(OP(=O)(O)O)c1)c1ccc(NCc2ccc(F)cc2)cc1 | 683
O=C(Nc1cccc(OP(=O)(O)O)c1)c1ccc(NCc2ccc(-c3cccc(F)c3)cc2)c(CC2CCCCC2)c1 | 30
O=C(NCCc1ccc(OP(=O)(O)O)cc1)c1ccc(NC(=O)c2ccc(F)cc2)c(CC2CCCCC2)c1 | 36
O=C(Nc1cccc(OP(=O)(O)O)c1)c1ccc(NCc2cccc(F)c2)c(CC2CCCCC2)c1 | 28.5
O=C(Nc1cccc(OP(=O)(O)O)c1)c1ccc(NCc2cccnc2)c(CC2CCCCC2)c1 | 105
O=C(Nc1cccc(Cl)c1)c1cccc(CNc2ccc(C(=O)Nc3cccc(OP(=O)(O)O)c3)cc2CCC2CCCCC2)c1 | 32.7

target: T2, Protein phosphatase 1D (Homo sapiens) (UniProt O15297); assay: Inhibition of recombinant human Wip1 (1 to 420 residues) using human ATM phosphopeptide (AFEEG-pS-QSTTIGY) as substrate at 100 uM incubated for 7 mins by Bio-mol green assay
T2 sequence (whole entry): T1 sequence (O15297 whole entry)
Outline: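 Purified recombinant Wip1 (1–420) incubated with compound and 100 μM ATM phosphopeptide for 7 min at 30 °C. Buffer: 50 mM Tris·HCl pH 7.5, EGTA, DTT, CHAPS, 0.1 mg/mL BSA, 30 mM MgCl₂. Phosphate measured by Biomol Green against a standard curve and normalized to no-inhibitor (100%) and no-enzyme (0%). Dose-response used 9–10 points, each in triplicate. IC50 from logistic fit (standard, or variable-slope giving a Hill coefficient).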

SMILES | inhibition
O=C(CC1CCCCC1)NCCCO | inactive
O=C(NCCCO)C1CCCCC1 | inactive
Nc1ccccc1CC1CCCCC1 | inactive

target: T3, Protein phosphatase 1A (Homo sapiens) (UniProt P35813); assay: Inhibition of PPM1A (unknown origin) using human p38alpha phosphopeptide as substrate upto 100 uM incubated for 7 mins by Biomol green assay
T3 sequence (whole entry): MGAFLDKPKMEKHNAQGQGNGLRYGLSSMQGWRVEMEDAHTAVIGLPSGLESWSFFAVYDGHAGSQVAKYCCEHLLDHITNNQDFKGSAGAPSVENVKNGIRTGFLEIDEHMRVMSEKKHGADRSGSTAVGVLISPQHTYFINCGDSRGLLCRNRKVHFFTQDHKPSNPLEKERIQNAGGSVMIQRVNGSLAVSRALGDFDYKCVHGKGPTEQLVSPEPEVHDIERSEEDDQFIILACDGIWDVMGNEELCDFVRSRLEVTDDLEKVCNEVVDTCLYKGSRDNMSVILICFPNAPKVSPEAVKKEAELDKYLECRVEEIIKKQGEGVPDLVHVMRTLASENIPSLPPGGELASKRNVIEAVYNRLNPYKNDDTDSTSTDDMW
Outline: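 Substrate: 100 μM p38α (175–185, 180pT) phosphopeptide, mixed with compound or DMSO, then 8 nM PPM1A added. Buffer: 50 mM Tris·HCl pH 7.5, 0.1 mM EGTA, 1 mM DTT, 1 mM CHAPS, 0.1 mg/mL BSA, 30 mM MgCl₂. Incubation: 7 min at 30 °C. Stopped with Biomol Green, 20 min colour development at room temperature. Released phosphate read at 620 nm against a phosphate standard curve. Compounds tested up to 100 μM.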

SMILES | inhibition
O=C(Nc1cccc(Cl)c1)c1cccc(CNc2ccc(C(=O)Nc3cccc(OP(=O)(O)O)c3)cc2CC2CCCCC2)c1 | inactive
O=C(Nc1cccc(OP(=O)(O)O)c1)c1ccc(NC(=O)c2cccc(CNc3cccc(Cl)c3)c2)c(CC2CCCCC2)c1 | inactive
O=C(Nc1cccc(Cl)c1)c1cccc(C(=O)Nc2ccc(C(=O)Nc3cccc(OP(=O)(O)O)c3)cc2CC2CCCCC2)c1 | inactive

target: T2, Protein phosphatase 1D (Homo sapiens); assay: Inhibition of recombinant human Wip1 (1 to 420 residues) using human ATM phosphopeptide (AFEEG-pS-QSTTIGY) as substrate at 100 uM incubated for 7 mins by Bio-mol green assay relative to control
Outline: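 Recombinant Wip1 (1–420) with 100 μM ATM phosphopeptide in 50 mM Tris·HCl pH 7.5 buffer with 30 mM MgCl₂, 7 min at 30 °C. Compound given at a single 100 μM concentration. Released phosphate quantified by Biomol Green with a phosphate standard curve. Percent inhibition taken from activity normalized to no-inhibitor (100%) and no-enzyme (0%) controls.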

SMILES | inhibition [%]
O=C(CCCC1CCCCC1)NCCCO | 1
O=C(O)c1cccc(CNc2ccccc2CCC2CCCCC2)c1 | 88
O=C(CCCCC1CCCCC1)NCCCO | 4
Nc1ccccc1CCC1CCCCC1 | 3
